Data: ChEMBL document CHEMBL1137570, “3-substituted 7-phenyl-pyrroloquinolinones show potent cytotoxic activity in human cancer cell lines” (J Med Chem, 2007)

Tests used:
[1] = Cytotoxicity against human H295R cells after 72 hrs by MTT assay; format: functional, cell-based; conditions: NCI-H295R
Outline: (§1)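 MTT assay. Cells seeded at 7 × 10³ per well; after 24 h, exponentially growing cells were exposed to compound (final 0.005–100 µM) for 72 h. MTT was added for 4 h, then 10% SDS in 0.01 N HCl for 18 h at 37 °C. Absorbance read at 550 nm; survival given as % of untreated cells. IC50 from 6-8 replicate wells, ≥2 independent experiments.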

A549 [2] = experiment: Cell cycle arrest in human A549 cells assessed as accumulation at G1 phase at 1 uM after 24 hrs; format: functional
Outline: (§2)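 A549 cells grown 24 h in drug-free medium or with compound at 0.1 or 1 µM. Cells were trypsinized, washed twice in PBS, fixed in cold 70% ethanol (30 min, -20 °C), then washed in citrate phosphate buffer and PBS. RNase (100 µg/mL) for 30 min at 37 °C, then propidium iodide (100 µg/mL) for 30 min at room temperature. Flow cytometry at 488/525 nm, ≥15 000 events, 3-4 repeats.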

A549 [3] = experiment: Cell cycle arrest in human A549 cells assessed as accumulation at G2/M phase at 0.1 uM after 24 hrs; format: functional; outline: as §2
OE19 = experiment: Cytotoxicity against human OE19 cells after 72 hrs by MTT assay; format: functional, cell-based; conditions: OE19, 72 h; outline: as §1
A549 [4] = experiment: Cytotoxicity against human A549 cells after 72 hrs by MTT assay; format: functional, cell-based; conditions: A549, 72 h
Outline: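 MTT assay. Cells seeded at 7 × 10³ per well; after 24 h, exponentially growing cells were exposed to compound (final 0.005–100 µM) for 72 h. MTT was added for 4 h, then 10% SDS in 0.01 N HCl for 18 h at 37 °C. Absorbance read at 550 nm; survival given as % of untreated cells.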

[5] = Cytotoxicity againat taxol-resistant human A549T24 cells after 72 hrs by MTT assay; format: functional, cell-based; conditions: A549, 72 h
HeLa = experiment: Cytotoxicity against human HeLa cells after 72 hrs by MTT assay; format: functional, cell-based; outline: as §1
MCF7 = experiment: Cytotoxicity against human MCF7 cells after 72 hrs by MTT assay; format: functional, cell-based; conditions: MCF7, 72 h; outline: as §1
[6] = Cytotoxicity againat taxol-resistant human A549T12 cells after 72 hrs by MTT assay; format: functional, cell-based; conditions: A549, 72 h
A549 [7] = experiment: Cell cycle arrest in human A549 cells assessed as accumulation at S phase at 0.1 uM after 24 hrs; format: functional; outline: as §2
HT-29 = experiment: Cytotoxicity against human HT29 cells after 72 hrs by MTT assay; format: functional, cell-based; conditions: HT-29, 72 h; outline: as §1
A549 [8] = experiment: Cell cycle arrest in human A549 cells assessed as accumulation at sub Go phase at 0.1 uM after 24 hrs; format: functional
ARO = experiment: Cytotoxicity against human Aro cells after 72 hrs by MTT assay; format: functional, cell-based; outline: as §1
A549 [9] = experiment: Resistance index, ratio of IC50 for A549 cells to IC50 for A549T12 cells; format: functional, Homo sapiens
A549 [10] = experiment: Cell cycle arrest in human A549 cells assessed as accumulation at S phase at 1 uM after 24 hrs; format: functional; outline: as §2
A549 [11] = experiment: Cell cycle arrest in human A549 cells assessed as accumulation at G2/M phase at 1 uM after 24 hrs; format: functional; outline: as §2
OVCAR-3 = experiment: Cytotoxicity against human Ovcar3 cells after 72 hrs by MTT assay; format: functional, cell-based; conditions: OVCAR-3, 72 h; outline: as §1
HepG2 = experiment: Cytotoxicity against human HepG2 cells after 72 hrs by MTT assay; format: functional, cell-based; conditions: HepG2, 72 h; outline: as §1
PT-45 = experiment: Cytotoxicity against human PT45 cells after 72 hrs by MTT assay; format: functional, cell-based; conditions: PT-45, 72 h; outline: as §1
A549 [12] = experiment: Cell cycle arrest in human A549 cells assessed as accumulation at G1 phase at 0.1 uM after 24 hrs; format: functional; outline: as §2
OE33 = experiment: Cytotoxicity against human OE33 cells after 72 hrs by MTT assay; format: functional, cell-based; conditions: OE33, 72 h; outline: as §1
A549 [13] = experiment: Cell cycle arrest in human A549 cells assessed as accumulation at sub Go phase at 1 uM after 24 hrs; format: functional

SMILES	IC50 [1]	Activity (A549 [2])	Activity (A549 [3])	IC50 (OE19)	IC50 (A549 [4])	IC50 [5]	IC50 (HeLa)	IC50 (MCF7)	IC50 [6]	Activity (A549 [7])	IC50 (HT-29)	Activity (A549 [8])	IC50 (ARO)	Activity (A549 [10])	Activity (A549 [11])	IC50 (OVCAR-3)	IC50 (HepG2)	IC50 (PT-45)	IC50 (OE33)	Activity (A549 [13])	other results
CCn1ccc2c3c(=O)cc(-c4ccccc4)[nH]c3ccc21	30 nM	14.1%	79.8%	80 nM	30 nM	30 nM	10 nM	40 nM	30 nM	8.1%	30 nM	0.6%	30 nM	8.1%	77.3%	40 nM	50 nM	30 nM	200 nM	0.4%	Ratio IC50 (A549 [9]): 1; Activity (A549 [12]): 11.7%
O=c1cc(-c2ccccc2)[nH]c2ccc3[nH]ccc3c12				1000 nM															2000 nM		
CCCCn1ccc2c3c(=O)cc(-c4ccccc4)[nH]c3ccc21	10 nM	12.9%	80.4%	7 nM	30 nM	30 nM	20 nM	60 nM	20 nM	7.7%	30 nM	0.2%	30 nM	9.2%	77.6%	10 nM	20 nM	40 nM	60 nM	0.4%	Activity (A549 [12]): 11.8%
O=c1cc(-c2ccccc2)[nH]c2ccc3c(ccn3Cc3ccccc3)c12	400 nM	14.6%	10.4%	500 nM	100 nM	200 nM	100 nM	300 nM	100 nM	9.7%	400 nM	1.1%	300 nM	9.4%	75.8%	500 nM	700 nM	80 nM	100 nM	0.5%	Ratio IC50 (A549 [9]): 1; Activity (A549 [12]): 78.9%
CCN(CC)CCn1ccc2c3c(O)cc(-c4ccccc4)nc3ccc21				10000 nM															16000 nM		
Cn1ccc2c3c(=O)cc(-c4ccccc4)[nH]c3ccc21	90 nM	15.6%	18.2%	100 nM	300 nM	200 nM	100 nM	400 nM	300 nM	8.8%	300 nM	6.4%	300 nM	9.2%	74.9%	700 nM	1000 nM	100 nM	800 nM	0.3%	Ratio IC50 (A549 [9]): 1; Activity (A549 [12]): 66.9%
CCCn1ccc2c3c(=O)cc(-c4ccccc4)[nH]c3ccc21	20 nM	13.5%	76.2%	50 nM	50 nM	40 nM	30 nM	70 nM	40 nM	8.7%	200 nM	1.3%	50 nM	9.6%	76.9%	20 nM	40 nM	50 nM	100 nM	0.3%	Ratio IC50 (A549 [9]): 1.2; Activity (A549 [12]): 13.6%
O=c1cc(-c2ccccc2)[nH]c2ccc3c(ccn3CC3CC3)c12	10 nM	16.3%	75.7%	100 nM	20 nM	20 nM	20 nM	40 nM	20 nM	7%	60 nM	0.4%	30 nM	8.6%	74.6%	10 nM	20 nM	20 nM	20 nM	0.3%	Ratio IC50 (A549 [9]): 1; Activity (A549 [12]): 16.5%
CCCCCn1ccc2c3c(=O)cc(-c4ccccc4)[nH]c3ccc21	20 nM	15.5%	79.6%	5 nM	40 nM	40 nM	20 nM	80 nM	50 nM	7.2%	200 nM	1%	70 nM	8.8%	75.5%	20 nM	30 nM	40 nM	20 nM	0.4%	Ratio IC50 (A549 [9]): 0.8; Activity (A549 [12]): 12.4%
CC(=O)O[C@H]1C(=O)[C@@]2(C)[C@H]([C@H](OC(=O)c3ccccc3)[C@]3(O)C[C@H](OC(=O)[C@H](O)[C@@H](NC(=O)c4ccccc4)c4ccccc4)C(C)=C1C3(C)C)[C@]1(OC(C)=O)CO[C@@H]1C[C@@H]2O [PACLITAXEL]	80 nM			400 nM		102 nM	8 nM	7 nM	60 nM		50 nM		0.2 nM			10 nM	300 nM	5 nM	200 nM		
CC[C@]1(O)C[C@H]2CN(CCc3c([nH]c4ccccc34)[C@@](C(=O)OC)(c3cc4c(cc3OC)N(C=O)[C@H]3[C@@](O)(C(=O)OC)[C@H](OC(C)=O)[C@]5(CC)C=CCN6CC[C@]43[C@@H]65)C2)C1 [VINCRISTINE]	90 nM	46.8%		50 nM	30 nM		5 nM	20 nM			10 nM		0.3 nM	7.9%	45.2%	20 nM	200 nM	4 nM	30 nM	0.5%	
